As usually defined, the viability is a read-out of living cells in per cent, often relative to untreated cells. For orientation: inhibition means the relative decrease from the control value, in per cent.

A short description of assay [1]: OD615 S. cerevisiae growth inhibition, permissive medium, pilot counter-assay, permissive growth control for S. cerevisiae lifespan shortening project (AID 705;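 active means growth inhibition above 25% in both replicates, a cutoff set 3 SD above the mean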). Conditions: OD615, 24 h, at 10 µM, hits give high values. In a few lines: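 System – S. cerevisiae with engineered DeaD lifespan system · Buffer or medium – SC raffinose/galactose permissive medium · Schedule – cells pre-grown 4 h, then 24 h compound exposure, 30 °C humidified · Technique – culture turbidity as optical density at 615 nm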

Assay [2] can be described thus: Restrictive medium S. cerevisiae growth inhibition, OD615, pilot screen of yeast lifespan reduction project, restrictive growth control (AID 706;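 active means growth inhibition above a set limit, 3 SD over mean compound inhibition, in both replicates, cut at about 43% in these data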;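 further: modified DeaD lifespan yeast strain shifted to restrictive glucose medium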). Conditions: OD615, 48 h, at 10 µM, hits give high values. In a few lines:
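Material: engineered S. cerevisiae DeaD strain / Medium: glucose-based CSMM-D restrictive medium / Compound: single dose of 10 µM compound final, 0.25% DMSO / Timing: 4 h pre-incubation, 48 h exposure at 30 °C / Technique: OD615 absorbance reading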

Assay [3] is described as follows: viability gain of MRP-1-high H69AR cells under doxorubicin, pilot screen, MRP-1 activator project, CellTiter-Glo, duplicate (AID 807;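 active means viability increase at or above a cutoff of the median across tested compounds plus 3 SD, cut at about 8.5% in these data, passing the limit was not always enough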;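 further: compound pretreatment 18-22 h then 72 h combined with doxorubicin; 0% = doxorubicin alone and 100% = vehicle without doxorubicin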). Conditions: H69AR viability with doxorubicin, CellTiter-Glo luminescence; at 10 µM; hits give high values. Background: ATP-based viability assays read luminescence as a measure of living cells.
Assay [4] can be described thus: growth suppression of beta-catenin knockout HCT116, pilot screen, human colon tumor cells (AID 823;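 active means cell viability at or below a set limit in both duplicate runs, the limit being the all-compound median minus 4 SD, cut at about 23% in these data, passing the limit was not always enough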;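 further: 0% = wells killed by 20 µM Hyamine and 100% = untreated DMSO cell wells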). Conditions: CellTiter-Glo, 60 h, at 10 µM, hits give low values.
Assay [5] in a line: growth suppression of PTEN-deleted HCT116, pilot screen, cell-based, HCT116 clonal line, CellTiter-Glo (AID 824;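 active means viability at or below 27.92% in each of two runs, the all-compound median minus 4 SD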;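 further: 0% = 20 µM Hyamine control and 100% = vehicle cell control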). The note with it: 60 h, at 10 µM, hits give low values.
Assay [6] in a line: inhibitors of the yeast RAM network, pilot screen, dse1pr::URA3 reporter, 5-FOA selection (AID 869;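 active means inhibition over a set limit, the all-compound mean plus 3 SD, in both replicate runs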;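 further: 0% = DMSO wells with no growth and 100% = 10 µM 1-NA-PP1 with full growth; RAM network block rescues cells from 5-FOA so hits raise OD615 growth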). The note with it: S. cerevisiae dse1pr::URA3 5-FOA growth, OD615, 2 d; at 10 µM; hits give high values; strain carries analog-sensitive mutant Cbk1 kinase.
Assay [7] can be described thus: RAM signaling pathway blockade in yeast – S. cerevisiae, Pdr1DBD-CYC8 efflux-inhibited sensitized strain, primary screen (AID 1298).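 Further: 0% = DMSO untreated cells without growth and 100% = 10 µM 1-NA-PP1 full growth; higher means more yeast growth rescued from 5-FOA killing.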 The note with it: S. cerevisiae cbk1-as DSE1-URA3 strain, 5-FOA growth OD615, 2 d; at 50 µM; hits give high values.

Unmarked numbers belong to inactive results. Inconclusive results are not listed. Calls of active or inactive are those of the source.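 How the source made its calls, unless noted: active means RAM network inhibition above 8.4% in each of two replicates, 3 SD over the compound average; inconclusive means above 8.4% inhibition in only one replicate; inactive means 8.4% inhibition or less in each replicate.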

With `CC1Cc2ccccc2N1C(=O)CCn1c(=O)sc2ccccc21` (stereo unspecified), the results for the growth inhibition in assay [1] and in assay [2] were -4.26% and -16.9%, respectively. Also, the viability increase in assay [3] was -1.79%. In addition, the viability in assay [4] is 93.3%; in assay [5], 85.3%. For the same compound, in assay [6], the inhibition was 1.17%. In assay [7], the RAM network inhibition was 3.45%.

Turning to `O=C(CN1CCOc2ccccc21)NCc1ccccc1`, the values for the growth inhibition in assay [1] and in assay [2] were -29.7% and 4.34%, respectively. Also, the viability increase in assay [3] was -6.69%. For the same compound, the viability in assay [4] is 98.2%; in assay [5] it was 86%. The inhibition in assay [6] was 0.395%. Moreover, the RAM network inhibition in assay [7] is 2.11%.

For the compound `CCC1CCCCN1C(=O)CSc1nnc(-c2ccc(Cl)cc2)o1` (stereo unspecified), the growth inhibition was 0.365% in assay [1] and -5.16% in assay [2]. In addition, the viability increase in assay [3] was 0.28%. In addition, the values for the viability in assay [4] and in assay [5] were 87% and 90.9%, respectively. For the same compound, in assay [6], the inhibition was 1.89%. The RAM network inhibition in assay [7] is 5.69%.

Take `CCOc1ccc(N=CC2=C(O)CC(C)(C)CC2=O)cc1`: the growth inhibition in assay [1] is -18.6%; in assay [2] it was -0.24%. In addition, the viability increase in assay [3] is -0.38%. The figures for the viability in assay [4] and in assay [5] were 92% and 103%, respectively. In assay [6], the inhibition is 1.86%. Besides, the RAM network inhibition in assay [7] was 1.77%.

As for `CCCc1cc(C(=O)Nc2cc(OC)c(Cl)cc2OC)no1`, the figures for the growth inhibition in assay [1] and in assay [2] were -4.69% and 4.3%, respectively. In addition, the viability increase in assay [3] is -4.41%. In addition, the viability was 89.5% in assay [4] and 88.8% in assay [5]. The inhibition in assay [6] is 0.45%. Also, the RAM network inhibition in assay [7] was 7.36%.

For the compound `CC(C)=C(NC(=O)c1ccccc1)C(=O)NCCCC(=O)O`, the growth inhibition was -7.54% in assay [1] and -18.8% in assay [2]. Moreover, the viability increase in assay [3] was -0.03%. Also, the viability in assay [4] is 100%; in assay [5] it was 103%. For the same compound, in assay [6], the inhibition is 1.5%. In addition, the RAM network inhibition in assay [7] is 2.34%.

For `CCC(C)Sc1nc2c(c(=O)n1C)SC(C)C2` (stereo unspecified), the figures for the growth inhibition in assay [1] and in assay [2] were -11.3% and 7.98%, respectively. The viability increase in assay [3] was -0.66%. Also, the viability was 91.6% in assay [4] and 91.8% in assay [5]. For the same compound, the inhibition in assay [6] is 2.51%. Also, the RAM network inhibition in assay [7] was 4.01%.

Turning to `Fc1cccc(-c2cc3nc4c(c(N5CCC6(CC5)OCCO6)n3n2)CCCC4)c1`, the growth inhibition in assay [1] was 3.03%; in assay [2], -2.67%. Moreover, in assay [3], the viability increase is -3.94%. For the same compound, the viability is 70.6% in assay [4] and 61.5% in assay [5]. In addition, the inhibition in assay [6] was 1.19%. Further, in assay [7], the RAM network inhibition was -0.47%.

`C=C(C)Cn1c(C(C)NC(=O)CCC)nc2ccccc21` (stereo unspecified): the growth inhibition in assay [1] is -26.1%; in assay [2], -7.25%. The viability increase in assay [3] was -3.54%. Besides, the viability in assay [4] was 83.9%; in assay [5], 86.7%. Further, in assay [6], the inhibition was 1.8%. In addition, in assay [7], the RAM network inhibition is 0.47%.

`COc1ccc(OC)c(CNC(=O)CCc2nc(-c3cccs3)no2)c1`: the results for the growth inhibition in assay [1] and in assay [2] were 2.87% and 11.3%, respectively. Moreover, the viability increase in assay [3] was -2.92%. Further, the viability is 98% in assay [4] and 93.4% in assay [5]. Besides, the inhibition in assay [6] is 1.71%. Further, the RAM network inhibition in assay [7] is 2.56%.

In the case of `CCOc1cccc(N2C(=O)CC(NCc3ccc(S(N)(=O)=O)cc3)C2=O)c1` (stereo unspecified), the growth inhibition is -14.7% in assay [1] and -1.03% in assay [2]. For the same compound, in assay [3], the viability increase is -1.3%. The viability is 101% in assay [4] and 94.7% in assay [5]. Further, the inhibition in assay [6] is 0.44%. For the same compound, in assay [7], the RAM network inhibition was 2.35%.

On to `Cn1cccc1Cc1nnc(SCC(=O)NCc2ccccc2)n1-c1ccc(F)cc1`, for which the results for the growth inhibition in assay [1] and in assay [2] were -3.32% and 0.42%, respectively. Besides, in assay [3], the viability increase was -3.08%. Further, the viability was 90.8% in assay [4] and 89.8% in assay [5]. The inhibition in assay [6] was 2.85%. Moreover, in assay [7], the RAM network inhibition is 2.8%.

Turning to `Cc1ccc(C(=O)Nc2ccc3c(c2)CCC3)o1`, the growth inhibition in assay [1] was -3.56%; in assay [2] it was -9.54%. For the same compound, the viability increase in assay [3] was -2.44%. The viability in assay [4] was 77.5%; in assay [5], 69.8%. For the same compound, in assay [6], the inhibition was 0.895%. Besides, the RAM network inhibition in assay [7] was -0.68%.

With `CNc1nc(C)nc(-c2ccccc2O)n1`, the figures for the growth inhibition in assay [1] and in assay [2] were -3.62% and 7.31%, respectively. For the same compound, the viability increase in assay [3] is -0.19%. For the same compound, the results for the viability in assay [4] and in assay [5] were 98.5% and 92.8%, respectively. In addition, the inhibition in assay [6] is 0.84%. In assay [7], the RAM network inhibition was 4.49%.

`COc1ccc(Nc2oc(-c3ccccc3Cl)nc2C#N)cc1`: the figures for the growth inhibition in assay [1] and in assay [2] were 9.48% and 0.98%, respectively. Moreover, the viability increase in assay [3] was -8%. For the same compound, the values for the viability in assay [4] and in assay [5] were 6.01% (active) and 8.29% (active), respectively. The inhibition in assay [6] is 1.94%. The RAM network inhibition in assay [7] is 7.73%.

`COc1cc2c(cc1OC)CN(Cc1cccs1)CC2`: the growth inhibition was -20.3% in assay [1] and -28.9% in assay [2]. Also, in assay [3], the viability increase was -1.14%. In addition, the viability in assay [4] was 86.4%; in assay [5], 90%. Further, the inhibition in assay [6] is 2.71%. The RAM network inhibition in assay [7] is 2.76%.

On to `C=CCn1c(SCC(=O)N2CCN(c3ccc(F)cc3)CC2)nnc1-c1ccco1`, for which the growth inhibition in assay [1] is 3.6%; in assay [2] it was 1.48%. In addition, the viability increase in assay [3] is -2.41%. Further, the viability is 60.7% in assay [4] and 73.1% in assay [5]. In addition, in assay [6], the inhibition is 1.71%. The RAM network inhibition in assay [7] is 11.3%.

Take `Cc1nc2ccc(S(=O)(=O)NC(C(=O)N3CCC(C)CC3)C(C)C)cc2s1` (stereo unspecified): the growth inhibition in assay [1] is -13.4%; in assay [2], -2.64%. Also, the viability increase in assay [3] was -2.02%. Besides, the viability was 93.9% in assay [4] and 89% in assay [5]. The inhibition in assay [6] was 2.38%. The RAM network inhibition in assay [7] was 2.55%.

For the origin of these results see PubChem BioAssay.
